Screening results: PubChem BioAssay, several laboratories
Only some compounds are listed: those with a hit (about 6.8% of all), similar ones and a draw of the others.
PHOSPHO1 inh – PHOSPHO1 (human) inhibition; AID 1565; recombinant PHOSPHO1, absorbance phosphatase assay; 290,000 tested, 1.1% active; Q8TCT1; inhibition, % at 13.3 µM; in the data active = inhibition above about 60%
Target sequence (Q8TCT1 whole entry, looked up): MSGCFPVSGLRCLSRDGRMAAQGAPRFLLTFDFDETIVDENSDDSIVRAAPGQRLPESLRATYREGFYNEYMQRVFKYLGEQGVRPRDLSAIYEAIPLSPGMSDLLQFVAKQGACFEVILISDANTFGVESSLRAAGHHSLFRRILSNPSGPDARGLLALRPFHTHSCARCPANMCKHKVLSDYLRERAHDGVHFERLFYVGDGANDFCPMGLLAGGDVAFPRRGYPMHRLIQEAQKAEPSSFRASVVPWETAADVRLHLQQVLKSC
ALR inh – inhibitors of human sulfhydryl oxidase ALR; P55789; purified ALR, DTT oxidation, H2O2 HRP-luminol luminescence; inhibition, % (test concentration not listed); 290,000 tested, 3.8% active; AID 485317;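 active = mean replicate inhibition above about 79%, with every replicate also reaching it, limit read from the data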
Target sequence (P55789 whole entry, looked up): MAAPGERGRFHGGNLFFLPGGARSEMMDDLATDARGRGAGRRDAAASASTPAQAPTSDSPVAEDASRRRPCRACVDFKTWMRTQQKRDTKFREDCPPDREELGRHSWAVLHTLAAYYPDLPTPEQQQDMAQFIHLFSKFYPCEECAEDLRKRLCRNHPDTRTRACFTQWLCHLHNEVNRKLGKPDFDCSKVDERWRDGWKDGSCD
HSF1 inhib – HSF1 inhibition; NIH3T3-HGL HSE-luciferase, MG132-induced, luminescence 8 h; active compounds read low; activity change, negative = inhibition, % at 7.5 µM (by protocol); 300,000 tested, 0.77% active; AID 2098;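 active = more than half of replicate wells show activity change below -50%, luminescence cut by over half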;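 note: luciferase reports HSF-1 transcriptional activity via heat shock element; 0% = median of DMSO wells and -100% = zero luminescence signal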
HCV core dimer – HCV core protein dimerization inhibition; TR-FRET GST/Flag-core106 dimerization, 1536-well; inhibition, % at 5 µM; 300,000 tested, 0.33% active;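 active = inhibition above the mean of all tested compounds plus 3 SD, set per screening campaign, cut at about 45% in these data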
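assay system = GST-tagged and Flag-tagged HCV core protein residues 1-106 | controls = unlabelled core106 and no-GST-core106 wells | incubation = compound-protein-antibody incubation 4 h at 22.5 °C | probe or stimulus = Eu donor and XL665 acceptor anti-tag antibodies | read-out = % inhibition based on acceptor/donor emission ratio | signal = TR-FRET 671 and 617 nm emission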
AI-2 QS mod – modulators of Vibrio harveyi AI-2 quorum sensing system; activity change, % at 7.5 µM; 300,000 tested, 0.4% active; Vibrio harveyi JMH597 AI-2 luminescence/OD600 ratio, 9 h; active compounds read low; strain lacks LuxN and CqsS sensors; 0 = neutral-control median; AID 2094; in the data active = activity change below about -75%, passing the limit was not always enough;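 note: luminescence divided by OD600 gain over 9 h not by final OD600 alone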
HSF1 activator – increases HSF-1 driven luciferase reporter signal; NIH3T3-HGL HSF-1 luciferase reporter, MG132, 8 h; 100% = twice DMSO control signal; activation, % at 9 µM; 300,000 tested, 1.7% active;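 active = mean replicate activation of at least 50% with a set share of replicates each reaching 50%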;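 note: 0% = median of the neutral control wells and 100% = twice that signal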
* marks the source's active call; other numbers are inactive results; · = no result shown.

SMILES	PHOSPHO1 inh	ALR inh	HSF1 inhib	HCV core dimer	AI-2 QS mod	HSF1 activator
O=C(c1ccc(Cl)cc1)c1ccc(Oc2cc(NN3CCCCC3)c([N+](=O)[O-])cc2[N+](=O)[O-])cc1	-21.1	4.1	4.4	-11.5	11.5	33.5
COCCN(C(=O)CSc1nc2ccccc2c(=O)n1CCOC)c1c(N)n(Cc2ccccc2)c(=O)[nH]c1=O	-3.9	-2.4	-7.6	0.2	25.6	-1.5
Cc1ccccc1N=C/C=C1/C=C(c2ccccc2)OC(C)(C)O1	-1.1	-4.6	2.7	2.8	15.2	2.2
CC(=O)Nc1ccc2c(COC(=O)[C@@H](NS(=O)(=O)c3ccc(C)cc3)C(C)C)cc(=O)oc2c1	·	-3.4	·	·	·	·
CCN(CC)C(=O)NC1CCCCCCC1	60.0*	-13.6	-12.1	-2.6	38.2	-1.2
COc1cccc(NC(=O)c2cc([N+](=O)[O-])ccc2NC(=O)CNCC2CCCO2)c1 (configuration not stated)	51.8	99.6*	14.4	9.5	18.8	12.0
COC(=O)CNc1c(-c2ccccn2)nc2ccc(Br)cn12	30.4	-14.5	27.6	-6.1	25.4	63.9*
COc1cc(/C=C(\C#N)c2nc3ccccc3n2C)cc(OC)c1O	8.3	98.8*	5.8	-9.9	4.9	19.0
CNCc1sccc1C	-6.7	-3.1	-1.4	1.6	-9.3	1.0
O=C(C1CC1)N1N=C(c2ccccc2)CC1(O)C(F)(F)C(F)(F)F (configuration not stated)	18.3	-12.2	0.4	-4.6	3.8	-16.2
Cc1cc(/C=C2\SC(=S)NC2=O)c(C)n1C	87.7*	33.8	-3.9	-0.3	27.9	8.8
O=C(/C=C/c1ccc(O)c(O)c1)NC(=O)c1ccccc1O	23.4	96.2*	13.0	-8.0	24.4	27.0
Fc1ccccc1N1CCN(Cc2cc(-c3ccccc3)on2)CC1	·	-12.5	-75.3*	1.4	9.6	-80.0
Cc1cc(-c2nnc(SCC(=O)Nc3c(C)cccc3C)n2N)n[nH]1	38.5	-0.2	-1.5	7.8	15.9	-1.2
Cc1ccc2c(C)c(C(=O)Nc3ccc(S(=O)(=O)Nc4onc(C)c4C)cc3)oc2c1	36.4	96.7*	3.4	16.1	12.1	2.4
COc1cccc(/C=C2\SC(=O)N(CCC(=O)NCCCn3ccnc3)C2=O)c1	37.5	11.2	4.3	7.2	7.4	0.2
CN1C(=O)CC(C(=O)O)SC1=Nc1cc(Cl)c(O)c(Cl)c1 (configuration not stated)	12.1	98.6*	0.7	-9.5	3.6	6.5
O=C1c2ccccc2CN1c1ccccc1	·	-1.9	13.3	4.7	6.2	18.6
CCN(CC)c1ccc(/C=N/Nc2nc3ccccc3[nH]2)c(O)c1	14.1	9.6	131.6	-41.6	42.1	169.3*
COc1ccc(N2CC(C(=O)NC3CCSC3=O)CC2=O)cc1 (configuration not stated)	-7.2	4.7	-8.7	-10.0	-2.9	0.3
CN(C)S(=O)(=O)c1cc(NC(=O)CN2CCN(c3ccc(O)cc3)CC2)ccc1Cl	19.5	100.2*	-5.7	3.1	2.7	-13.9
N#C/C(=C/c1ccc(N2CCOCC2)o1)c1nc2ccccc2[nH]1	13.5	43.6	·	-90.8	·	·
CC(=O)c1nnn(-c2cccc(C#N)c2)c1C	41.8	-2.0	-8.5	-2.9	11.9	-6.2
COc1ccc2c(c1)CCc1c(C(=O)NCc3cccnc3)noc1-2	-17.4	-14.3	4.4	0.3	22.6	10.4
Cc1ccc(-c2csc3nc(C)n(N)c(=O)c23)cc1	13.3	-4.9	1.8	-1.9	8.6	4.3
SMILES	PHOSPHO1 inh	ALR inh	HSF1 inhib	HCV core dimer	AI-2 QS mod	HSF1 activator
Cc1ccc(C2=N/C(=C\c3ccc(F)cc3)C(=O)N2)cc1	·	2.7	·	·	·	·
Cc1ccc(-c2nc(-c3ccccn3)sc2CC(=O)O)cc1	6.5	99.4*	-1.2	-3.3	22.8	-15.1
Nc1ccc(Cc2nc3cc4ccccc4cc3[nH]2)cc1	23.4	-5.7	·	-2.0	-36.6	·
Oc1ccc(N=Nc2nc(-c3ccccc3)c(-c3ccccc3)[nH]2)cc1	17.2	13.6	-1.7	-6.4	27.8	2.2
Cc1cccc(NC(=O)NNC(=O)c2cc(-c3ccccc3Cl)nc3ccccc23)c1	41.7	·	-0.1	-8.5	-0.5	10.6
CCc1nc2ccc(C(=O)NCCc3ccc(OC)c(OC)c3)cc2nc1CC	10.3	-5.9	2.8	-2.0	2.2	2.7
C=CCc1ccc(OCc2ccc(C(=O)OC)o2)c(OC)c1	0.2	1.4	39.5	0.2	2.4	59.0*
COc1cccc(NC(=O)CN(C)C(=O)c2c(C)nn(-c3ccccc3)c2Cl)c1	·	-9.7	·	·	·	·
Oc1ccc(-c2csc(Nc3ccccn3)n2)cc1	-23.9	71.2	30.3	-35.0	-11.6	63.3*
COc1ccc2c(c1)c(C(=O)CN1CCC3(CC1)OCCO3)c(C)n2C	97.2*	-6.9	4.1	-4.6	8.4	-4.9
COc1ccc(-c2sc3cc4c(cc3c2C#Cc2ccc(N)cc2)OCO4)cc1	·	0.3	·	·	·	·
COc1ccc(Oc2c(C)nc(SCC(=O)c3ccc(Cl)cc3)[nH]c2=O)cc1	31.6	88.4*	-3.5	13.1	3.4	-3.9
O=C(N/N=C/c1ccc(O)cc1)c1ccncc1	-5.7	98.8*	7.5	-4.1	16.4	11.9
CC1(C)Cc2c(cnn2-c2ccc(F)cc2)C(NC(=O)c2ccco2)C1 (configuration not stated)	-4.3	2.3	3.5	-0.8	4.2	-13.6
COc1ccc(S(=O)(=O)N(C)c2ccc(C(=O)NCc3ccccn3)cc2)cc1	-15.9	-2.7	23.3	-4.4	16.3	68.4*
O=C(NNC1=NS(=O)(=O)c2ccccc21)c1ccc([N+](=O)[O-])cc1	22.4	8.8	-0.8	5.6	21.2	21.4
CC(=O)N1N=C(c2ccco2)CC1c1cccs1 (configuration not stated)	-10.0	-5.9	12.5	5.2	11.3	15.4
CC1=Nc2nc(N3CCCCCC3)c(C#N)c3c4c(nc(c23)N1)N(c1ccc2ccccc2c1)C(=O)C4	·	-3.3	-1.7	-13.5	27.3	-14.5
COc1cccc(NC(=O)CSc2nnc(Cc3ccc(C)cc3)c(=O)n2N)c1	·	98.5*	3.2	4.0	-19.6	-4.0
Cc1ccc(NC(=O)C2CCCN2C(=O)OCc2ccccc2)c(C)c1 (configuration not stated)	28.7	-6.3	3.1	0.7	-0.2	6.0
N#CC1=C2SCN(c3ccccc3)CN2C(=O)CC1c1cccs1 (configuration not stated)	81.0*	-11.8	-1.2	34.9	30.4	3.7
